Laboratory results published in ChEMBL document CHEMBL1145052, “Design and synthesis of novel pyridoxine 5'-phosphonates as potential antiischemic agents” (J Med Chem, 2003).

Columns and labels:
[1] = organism: Rattus norvegicus; assay: Glucose oxidation was measured using [C14] Glucose in perfusing rat heart; type: functional
Procedure, shortened: (§1)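 Isolated, spontaneously beating rat hearts under aerobic perfusion for 60 min. Test agents perfused at 1 mM, DCA positive control at 3 mM, untreated controls; n = 6 hearts per group. [3H]-palmitate and [14C]-glucose perfused together to measure fatty acid and glucose oxidation simultaneously.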

[2] = organism: Rattus norvegicus; assay: Fatty acid oxidation was measured using [3H]- palmitate in perfusing rat heart; type: functional; procedure, shortened: as §1
[3] = tested on: Rattus norvegicus; assay: Ability of compound to reduce the infarct size in rat administered via bolus at 0.02 mmol/kg; type: functional
Procedure, shortened: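 Male Wistar rats, carotid artery and jugular vein cannulated, LAD snare placed, 30 min stabilization. Bolus injection 0.02 mmol/kg given 5 min before LAD occlusion; saline infusion controls. 25 min ischemia, 2 h reperfusion. Area at risk delineated with Evans blue (2% w/v). AR pieces stained with NBT (0.5 mg/mL) for 40 min at 37 °C. Infarct size expressed as % of AR.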

[4] = organism: Rattus norvegicus; assay: Inhibitory activity against ATP receptor in isolated perfused rat heart

| Activity [4] | Compound | Activity [1] | Activity [2] | Reduction [3] |
| --- | --- | --- | --- | --- |
|  | Cc1ncc2c(c1O)COC2(O)C(F)(F)P(=O)(O)O (centres undefined) | 2339 | 414 | 46% |
|  | Cc1ncc(CP(=O)(O)O)c(O)c1O |  |  | 20% |
|  | Cc1ncc(C(O)P(=O)(O)O)c(O)c1O (centres undefined) |  |  | 19% |
| 10 µM | Cc1ncc(COP(=O)(O)O)c(C=O)c1O [PYRIDOXAL PHOSPHATE ANHYDROUS] | 2253 | 398 | 33% |
